ChEMBL document CHEMBL3774373, “Activity and Predicted Nephrotoxicity of Synthetic Antibiotics Based on Polymyxin B” (J Med Chem, 2016)
Values after ≈ are worked out from the molar mass of the structure shown. Numbered stars: 1 amine (or outer) side, 2 acyl side, 3 side chain; on linkers, the order of the positions; unused ones are H or OH. Bridge positions count the residues as written; N and C are the ends. Square brackets hold non-standard residues; d marks the D form. Peptide text beside a SMILES is read from it. * marks the point of attachment. Benzoyl(4-OPh) = O=C(c1ccc(Oc2ccccc2)cc1)*; Benzoyl(4-Ph) = O=C(c1ccc(-c2ccccc2)cc1)*; NH(2-ClPh) = Clc1ccccc1N*; dDab = NCC[C@@H](N)C(=O)O; Octanoyl = CCCCCCCC(=O)*; Dab = NCC[C@H](N)C(=O)O; CO = O=C([*:1])[*:2]

Experiments:
Klebsiella pneumoniae [1] = test: Antibacterial activity against Klebsiella pneumoniae ATCC BAA-2146 expressing NDM-1 after 18 hrs by 2 fold serial dilution method; assay type: functional; conditions: ATCC BAA-2146, 18 h
Procedure, shortened: (§1)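 Overnight cultures at 37 °C in nutrient or Mueller Hinton broth with shaking were diluted 50-fold in MHB and grown 1.5–3 h to mid-log phase. The inoculum was 5×10^5 CFU/mL in MHB. Compounds were 2-fold serially diluted, final 32 to 0.015 μg/mL. After 18 h at 37 °C, the MIC was read visually as the lowest concentration with no visible growth.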

Pseudomonas aeruginosa [2] = test: Antibacterial activity against clinical isolate polymyxin resistant Pseudomonas aeruginosa FADDI-PA070 after 18 hrs by 2 fold serial dilution method; assay type: functional; conditions: FADDI-PA070, 18 h
Procedure, shortened: (§2)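 Polymyxin-resistant clinical isolates were grown overnight at 37 °C in NB or MHB with shaking, diluted 50-fold in MHB and grown 1.5–3 h to mid-log phase. The inoculum was 5×10^5 CFU/mL. Compounds were 2-fold broth serial dilutions, final 32 to 0.015 μg/mL; the polymyxin controls ran 128–0.06 μg/mL. The MIC was the lowest concentration with no visible growth after 18 h at 37 °C.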

Pseudomonas aeruginosa [3] = test: Antibacterial activity against clinical isolate polymyxin resistant Pseudomonas aeruginosa PA9704 after 18 hrs by 2 fold serial dilution method; assay type: functional; conditions: PA9704, 18 h; procedure, shortened: as §2
Pseudomonas aeruginosa [4] = test: Antibacterial activity against Pseudomonas aeruginosa ATCC 27853 after 18 hrs by 2 fold serial dilution method; assay type: functional; conditions: ATCC 27853, 18 h
Procedure, shortened: (§3)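 Overnight cultures in nutrient or Mueller Hinton broth at 37 °C with shaking, diluted 50-fold into fresh MHB and grown 1.5–3 h to mid-log. Inoculum 5×10^5 CFU/mL in 2-fold serial dilutions, final range 32 to 0.015 μg/mL. MIC read visually after 18 h at 37 °C as the lowest concentration with no visible growth.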

[5] = Cytotoxicity against HK2 cells assessed as LDH release by Western blot analysis; assay type: cell-based, HK-2; conditions: human, primary human renal proximal tubule epithelial cells; read-out: CC50
[6] = Cytotoxicity against HK2 cells assessed as LDH release by Western blot analysis; conditions: human, hk-2
Klebsiella pneumoniae [7] = test: Antibacterial activity against Klebsiella pneumoniae ATCC 13883 after 18 hrs by 2 fold serial dilution method; assay type: functional; conditions: ATCC 13883, 18 h; procedure, shortened: as §3
[8] = Cytotoxicity against human HepG2 cells after 24 hrs by resazurin assay; assay type: cell-based; conditions: HepG2 cells
Klebsiella pneumoniae [9] = test: Antibacterial activity against clinical isolate carbapenem and polymyxin resistant Klebsiella pneumoniae Koprana 100650661:1 after 18 hrs by 2 fold serial dilution method; assay type: functional; conditions: Koprana 100650661:1, 18 h; procedure, shortened: as §2
Acinetobacter baumannii [10] = test: Antibacterial activity against Acinetobacter baumannii ATCC 19606 after 18 hrs by 2 fold serial dilution method; assay type: functional; conditions: ATCC 19606, 18 h; procedure, shortened: as §3
Staphylococcus aureus [11] = test: microbe, parasite or virus in culture; conditions: ATCC 25923, 18 h
[12] = Cytotoxicity against HK2 cells assessed as GGT release by Western blot analysis; assay type: cell-based, HK-2; conditions: human, primary human renal proximal tubule epithelial cells; read-out: CC50
Klebsiella pneumoniae [13] = test: Antibacterial activity against clinical isolate carbapenem and polymyxin resistant Klebsiella pneumoniae 138-16357-20362 after 18 hrs by 2 fold serial dilution method; assay type: functional; conditions: 138-16357-20362, 18 h; procedure, shortened: as §2
[14] = Cytotoxicity against HEK293 cells after 24 hrs by resazurin assay; assay type: cell-based; conditions: human, HEK293 cells
Klebsiella pneumoniae [15] = test: Antibacterial activity against multidrug resistant Klebsiella pneumoniae ATCC 700603 after 18 hrs by 2 fold serial dilution method; assay type: functional; conditions: Klebsiella pneumoniae, 700603, 18 h; procedure, shortened: as §1
[16] = Cytotoxicity against primary human proximal tubule cells assessed as GGT release at 100 ug/mL by Western blot analysis
Escherichia coli [17] = test: Antibacterial activity against Escherichia coli ATCC 25922 after 18 hrs by 2 fold serial dilution method; assay type: functional; conditions: ATCC 25922, 18 h; procedure, shortened: as §3
Acinetobacter baumannii [18] = test: Antibacterial activity against clinical isolate carbapenem and polymyxin resistant Acinetobacter baumannii Ptyela 100734512:2 after 18 hrs by 2 fold serial dilution method; assay type: functional; conditions: Ptyela 100734512:2, 18 h; procedure, shortened: as §2
Staphylococcus aureus [19] = test: Antibacterial activity against Staphylococcus aureus; assay type: functional
Pseudomonas aeruginosa [20] = test: Antibacterial activity against Pseudomonas aeruginosa; assay type: functional
Escherichia coli [21] = test: Antibacterial activity against Escherichia coli; assay type: functional

Compound	MIC (Klebsiella pneumoniae [1])	MIC (Pseudomonas aeruginosa [2])	MIC (Pseudomonas aeruginosa [3])	MIC (Pseudomonas aeruginosa [4])	CC50 [5]	Activity [6]	MIC (Klebsiella pneumoniae [7])	CC50 at 24 h [8]	MIC (Klebsiella pneumoniae [9])	MIC (Acinetobacter baumannii [10])	MIC (Staphylococcus aureus [11])	CC50 [12]	MIC (Klebsiella pneumoniae [13])	CC50 at 24 h [14]	MIC (Klebsiella pneumoniae [15])	Activity [16]	MIC (Escherichia coli [17])	MIC (Acinetobacter baumannii [18])	also measured
CC(C)C[C@@H]1NC(=O)[C@@H](Cc2ccccc2)NC(=O)[C@H](CCN)NC(=O)[C@@H](NC(=O)[C@H](CCN)NC(=O)[C@@H](NC(=O)[C@H](CCN)NC(=O)c2ccc(Oc3ccccc3)cc2)[C@@H](C)O)CCNC(=O)[C@H]([C@@H](C)O)NC(=O)[C@H](CCN)NC(=O)[C@H](CCN)NC1=O ({Benzoyl(4-OPh)}-[Dab]T[Dab][Dab][Dab][dF]L[Dab][Dab]T; lactam 4-C)	0.5 µg/mL (≈ 0.397 µM)	8 µg/mL (≈ 6.35 µM)	32 µg/mL (≈ 25.4 µM)	1 µg/mL (≈ 0.794 µM)	> 128 µg/mL	Non-toxic	0.5 µg/mL (≈ 0.397 µM)	287 µM	> 32 µg/mL	0.5 µg/mL (≈ 0.397 µM)	> 32 µg/mL	> 128 µg/mL	> 32 µg/mL	296 µM	0.5 µg/mL (≈ 0.397 µM)	Non-toxic	0.5 µg/mL (≈ 0.397 µM)	16 µg/mL (≈ 12.7 µM)	
CC(C)C[C@@H]1NC(=O)[C@@H](Cc2ccccc2)NC(=O)[C@H](CCN)NC(=O)[C@@H](NC(=O)[C@H](CCN)NC(=O)[C@@H](NC(=O)[C@H](CCN)NC(=O)c2ccc(-c3ccccc3)cc2)[C@@H](C)O)CCNC(=O)[C@H]([C@@H](C)O)NC(=O)[C@H](CCN)NC(=O)[C@H](CCN)NC1=O ({Benzoyl(4-Ph)}-[Dab]T[Dab][Dab][Dab][dF]L[Dab][Dab]T; lactam 4-C)	0.5 µg/mL (≈ 0.402 µM)	8 µg/mL (≈ 6.43 µM)	> 32 µg/mL	1 µg/mL (≈ 0.804 µM)	> 128 µg/mL	Non-toxic	0.5 µg/mL (≈ 0.402 µM)	298 µM	> 32 µg/mL	0.5 µg/mL (≈ 0.402 µM)	> 32 µg/mL	> 128 µg/mL	> 32 µg/mL	297 µM	1 µg/mL (≈ 0.804 µM)	Non-toxic	0.5 µg/mL (≈ 0.402 µM)	8 µg/mL (≈ 6.43 µM)	
CC(C)C[C@@H]1NC(=O)[C@@H](Cc2ccccc2)NC(=O)[C@H](CCN)NC(=O)[C@@H](NC(=O)[C@@H](CCN)NC(=O)[C@@H](NC(=O)[C@H](CCN)NC(=O)Nc2ccccc2Cl)[C@@H](C)O)CCNC(=O)[C@H]([C@@H](C)O)NC(=O)[C@H](CCN)NC(=O)[C@H](CCN)NC1=O ({NH(2-ClPh)-CO}-[Dab]T[dDab][Dab][Dab][dF]L[Dab][Dab]T; lactam 4-C)	1 µg/mL (≈ 0.822 µM)	16 µg/mL (≈ 13.1 µM)	> 32 µg/mL	0.5 µg/mL (≈ 0.411 µM)			0.5 µg/mL (≈ 0.411 µM)	> 300 µM	> 32 µg/mL	2 µg/mL (≈ 1.64 µM)	> 32 µg/mL		> 32 µg/mL		0.5 µg/mL (≈ 0.411 µM)		1 µg/mL (≈ 0.822 µM)	> 32 µg/mL	
CC(C)C[C@@H]1NC(=O)[C@@H](Cc2ccccc2)NC(=O)[C@H](CCN)NC(=O)[C@@H](NC(=O)[C@@H](CO)NC(=O)[C@@H](NC(=O)[C@H](CCN)NC(=O)Nc2ccccc2Cl)[C@@H](C)O)CCNC(=O)[C@H]([C@@H](C)O)NC(=O)[C@H](CCN)NC(=O)[C@H](CCN)NC1=O ({NH(2-ClPh)-CO}-[Dab]T[dS][Dab][Dab][dF]L[Dab][Dab]T; lactam 4-C)	> 32 µg/mL	> 32 µg/mL	> 32 µg/mL	8 µg/mL (≈ 6.65 µM)			32 µg/mL (≈ 26.6 µM)	> 300 µM	> 32 µg/mL	> 32 µg/mL	> 32 µg/mL		> 32 µg/mL		16 µg/mL (≈ 13.3 µM)		32 µg/mL (≈ 26.6 µM)	> 32 µg/mL	
CCCCCCCC(=O)N[C@H](C(=O)N[C@@H](CCN)C(=O)N[C@H]1CCNC(=O)[C@H]([C@@H](C)O)NC(=O)[C@H](CCN)NC(=O)[C@H](CCN)NC(=O)[C@H](CC(C)C)NC(=O)[C@@H](Cc2ccccc2)NC(=O)[C@H](CCN)NC1=O)[C@@H](C)O [Octanoyl Polymixin B nonapeptide] (Octanoyl-T[Dab][Dab][Dab][dF]L[Dab][Dab]T; lactam 3-C)	2 µg/mL (≈ 1.84 µM)	> 32 µg/mL	> 32 µg/mL	0.5 µg/mL (≈ 0.459 µM)			1 µg/mL (≈ 0.918 µM)	> 300 µM	> 32 µg/mL	2 µg/mL (≈ 1.84 µM)	> 32 µg/mL		> 32 µg/mL		2 µg/mL (≈ 1.84 µM)		1 µg/mL (≈ 0.918 µM)	> 32 µg/mL	MIC (Staphylococcus aureus [19]): > 16 µg/mL; MIC (Pseudomonas aeruginosa [20]): 4 µg/mL (≈ 3.67 µM); MIC (Escherichia coli [21]): 0.03 µg/mL (≈ 0.0275 µM)
